Experimental data taken from ChEMBL document CHEMBL1140788, “Development of CXCR3 antagonists. Part 3: Tropenyl and homotropenyl-piperidine urea derivatives” (Bioorg Med Chem Lett, 2008).
pKi: −log10 of the molar value. In brackets after ≈: the same amount, converted by molar mass. Activity calls are given as the source filed them. The calls are words filed in the database; no cut-off is given here.

Legend:
[1] = molecular target: T1, C-X-C chemokine receptor type 3 (Homo sapiens, UniProt P49682); assay: Antagonist activity at human CXCR3 by [35S]GTP-gamma-S binding assay; type: functional
T1 sequence (P49682 whole entry): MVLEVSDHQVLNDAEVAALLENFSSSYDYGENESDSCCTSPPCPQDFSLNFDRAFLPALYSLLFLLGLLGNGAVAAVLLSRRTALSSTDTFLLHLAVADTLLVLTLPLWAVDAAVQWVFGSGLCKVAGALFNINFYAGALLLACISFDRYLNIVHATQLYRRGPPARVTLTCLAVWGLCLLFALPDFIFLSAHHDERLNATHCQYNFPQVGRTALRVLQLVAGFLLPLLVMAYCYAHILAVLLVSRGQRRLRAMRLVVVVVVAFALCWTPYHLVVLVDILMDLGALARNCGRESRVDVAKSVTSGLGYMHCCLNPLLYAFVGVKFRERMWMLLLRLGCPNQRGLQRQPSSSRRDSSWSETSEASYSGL

[2] = Distribution coefficient, log D at pH 7.4; type: physicochemical; settings: octanol/water
Method in brief: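 Octanol–water partition at pH 7.4.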

[3] = molecular target: T2, C-X-C chemokine receptor type 3 (Mus musculus, UniProt O88410); assay: Antagonist activity at mouse CXCR3; type: functional
T2 sequence (O88410 whole entry): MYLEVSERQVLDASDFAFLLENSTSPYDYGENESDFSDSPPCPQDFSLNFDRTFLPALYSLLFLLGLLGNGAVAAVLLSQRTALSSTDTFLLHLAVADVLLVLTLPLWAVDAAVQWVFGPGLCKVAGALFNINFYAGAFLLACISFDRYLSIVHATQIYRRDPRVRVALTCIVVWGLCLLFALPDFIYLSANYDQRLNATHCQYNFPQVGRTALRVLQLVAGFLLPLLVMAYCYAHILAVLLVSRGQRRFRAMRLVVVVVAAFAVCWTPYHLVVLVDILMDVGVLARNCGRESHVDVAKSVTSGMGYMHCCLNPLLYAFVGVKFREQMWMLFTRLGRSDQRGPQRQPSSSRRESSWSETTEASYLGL

[4] = Intrinsic clearance in human liver microsomes at 0.5 uM; type: ADME, Microsome
[5] = Oral bioavailability in BALB/c mouse at 30 mg/kg; type: ADME, organism-based; settings: in vivo
Method in brief: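 Balb/c mice given 30 mg/kg orally; plasma concentrations followed over time, sampled from 0 to 16 h post dose.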

[6] = Solubility at pH 6.5 buffer; type: physicochemical
[7] = Half life in mouse; type: ADME, organism-based; settings: in vivo
Mus musculus [8] = assay: Ex vivo inhibition of CXCL11-induced mouse CXCR3 receptor internalization in mouse T cells at 30 mg/kg, po after 4 hrs; type: functional, organism-based; design: dose 30 mg/kg; settings: T-cell
Method in brief: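 Mice dosed orally at 30 mg/kg; plasma collected at timepoints post dose and incubated with activated murine T cells, then 3 nM CXCL11 (A75) for 60 min at 37 °C; agonist removed, surface CXCR3 measured by flow cytometry.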

Mus musculus [9] = organism: Mus musculus; assay: In vitro inhibition of CXCL11-induced mouse CXCR3 receptor internalization in mouse T cells in presence of 90% naive mouse plasma; settings: T-cell, read-out: pA2 (converted)
Cytochrome P450 2D6 = Cytochrome P450 2D6 (Homo sapiens, UniProt P10635); assay: Inhibition of CYP2D6; type: ADME
Chain of Cytochrome P450 2D6 (P10635 whole entry): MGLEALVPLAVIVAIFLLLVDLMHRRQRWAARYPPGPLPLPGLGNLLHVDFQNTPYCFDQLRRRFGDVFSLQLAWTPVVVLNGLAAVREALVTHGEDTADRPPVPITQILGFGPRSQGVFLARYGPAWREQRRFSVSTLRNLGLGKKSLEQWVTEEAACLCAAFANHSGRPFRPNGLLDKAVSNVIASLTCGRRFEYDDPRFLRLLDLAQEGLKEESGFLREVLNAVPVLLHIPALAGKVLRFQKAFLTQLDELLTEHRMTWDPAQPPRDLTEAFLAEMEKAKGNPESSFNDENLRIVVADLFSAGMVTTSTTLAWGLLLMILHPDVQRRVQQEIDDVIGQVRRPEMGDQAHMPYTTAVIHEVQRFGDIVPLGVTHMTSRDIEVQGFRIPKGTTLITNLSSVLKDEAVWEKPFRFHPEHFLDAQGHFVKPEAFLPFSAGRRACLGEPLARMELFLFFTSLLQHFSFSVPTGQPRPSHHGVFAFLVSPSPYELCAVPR

Homo sapiens = organism: Homo sapiens; assay: Protein binding to human plasma; settings: read-out: PPB
[10] = molecular target: Muscarinic acetylcholine receptor M3 (Homo sapiens, UniProt P20309); assay: Inhibition of muscarinic M3 receptor
Chain of Muscarinic acetylcholine receptor M3 (P20309 whole entry): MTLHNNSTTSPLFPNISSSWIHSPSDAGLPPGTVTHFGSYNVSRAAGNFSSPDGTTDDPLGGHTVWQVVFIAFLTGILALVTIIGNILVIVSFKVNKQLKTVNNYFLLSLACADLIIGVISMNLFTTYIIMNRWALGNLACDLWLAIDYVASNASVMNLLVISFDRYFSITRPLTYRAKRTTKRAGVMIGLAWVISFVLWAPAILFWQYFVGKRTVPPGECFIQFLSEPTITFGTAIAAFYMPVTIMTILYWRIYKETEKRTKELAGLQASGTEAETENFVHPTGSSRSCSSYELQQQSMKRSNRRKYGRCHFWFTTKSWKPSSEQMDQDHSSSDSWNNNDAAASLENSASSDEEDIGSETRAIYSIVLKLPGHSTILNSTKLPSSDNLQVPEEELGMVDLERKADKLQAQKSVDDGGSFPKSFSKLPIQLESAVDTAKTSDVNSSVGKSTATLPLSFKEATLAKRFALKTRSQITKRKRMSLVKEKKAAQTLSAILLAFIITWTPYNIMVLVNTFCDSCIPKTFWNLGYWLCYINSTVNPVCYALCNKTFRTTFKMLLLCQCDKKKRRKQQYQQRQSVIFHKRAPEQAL

[11] = Inhibition of sodium channel
[12] = molecular target: T3, Muscarinic acetylcholine receptor M1 (Homo sapiens, UniProt P11229); assay: Inhibition of muscarinic M1 receptor
T3 sequence (P11229 whole entry): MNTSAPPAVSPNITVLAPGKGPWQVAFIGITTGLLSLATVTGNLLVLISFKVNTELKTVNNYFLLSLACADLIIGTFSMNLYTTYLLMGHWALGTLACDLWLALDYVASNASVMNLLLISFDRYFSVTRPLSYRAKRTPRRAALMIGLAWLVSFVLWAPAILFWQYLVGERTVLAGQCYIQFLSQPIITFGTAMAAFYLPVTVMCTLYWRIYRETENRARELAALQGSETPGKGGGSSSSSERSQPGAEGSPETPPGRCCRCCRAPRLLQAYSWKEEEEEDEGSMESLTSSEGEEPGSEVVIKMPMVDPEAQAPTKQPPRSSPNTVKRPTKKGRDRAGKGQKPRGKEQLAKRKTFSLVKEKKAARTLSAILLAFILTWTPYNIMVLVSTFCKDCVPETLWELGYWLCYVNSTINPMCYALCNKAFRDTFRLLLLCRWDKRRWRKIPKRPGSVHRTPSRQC

Mus musculus [13] = assay: Ex vivo inhibition of CXCL11-induced mouse CXCR3 receptor internalization in mouse T cells at 30 mg/kg, po after 10 hrs; type: functional, organism-based; design: dose 30 mg/kg; settings: T-cell
Method in brief: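 Mice were dosed orally at 30 mg/kg, and plasma was taken at each timepoint after dosing. Activated murine T cells were incubated with that plasma, then stimulated with 3 nM CXCL11 (A75) for 60 min at 37 °C. Agonist was removed and surface CXCR3 was measured by flow cytometry.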

[14] = molecular target: T4, 5-hydroxytryptamine receptor 1A (Homo sapiens, UniProt P08908); assay: Inhibition of 5HT1A receptor
T4 sequence (P08908 whole entry): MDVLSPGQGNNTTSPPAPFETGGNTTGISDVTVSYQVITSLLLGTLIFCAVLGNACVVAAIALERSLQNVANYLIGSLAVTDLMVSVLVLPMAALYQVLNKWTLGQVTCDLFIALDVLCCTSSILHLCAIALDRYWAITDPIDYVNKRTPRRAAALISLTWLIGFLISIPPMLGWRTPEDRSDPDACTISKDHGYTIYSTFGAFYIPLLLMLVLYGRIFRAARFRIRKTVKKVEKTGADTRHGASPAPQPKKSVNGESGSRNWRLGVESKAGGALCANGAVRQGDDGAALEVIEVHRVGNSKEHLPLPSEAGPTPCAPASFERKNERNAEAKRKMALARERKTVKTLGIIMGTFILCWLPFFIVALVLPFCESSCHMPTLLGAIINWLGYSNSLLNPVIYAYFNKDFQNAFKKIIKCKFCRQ

[15] = molecular target: 5-hydroxytryptamine receptor 5A (Homo sapiens, UniProt P47898); assay: Inhibition of 5HT5A receptor
Chain of 5-hydroxytryptamine receptor 5A (P47898 whole entry): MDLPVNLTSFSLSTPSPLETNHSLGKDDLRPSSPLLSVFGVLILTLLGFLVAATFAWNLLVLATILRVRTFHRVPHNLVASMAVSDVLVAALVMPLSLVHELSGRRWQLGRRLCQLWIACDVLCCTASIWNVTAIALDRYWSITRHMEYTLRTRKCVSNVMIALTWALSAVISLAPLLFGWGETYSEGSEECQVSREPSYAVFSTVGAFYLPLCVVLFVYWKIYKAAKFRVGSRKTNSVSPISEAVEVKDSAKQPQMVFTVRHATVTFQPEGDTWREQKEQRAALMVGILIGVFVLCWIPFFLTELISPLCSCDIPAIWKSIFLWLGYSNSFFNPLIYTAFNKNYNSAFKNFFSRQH

[16] = molecular target: T5, Muscarinic acetylcholine receptor M2 (Homo sapiens, UniProt P08172); assay: Inhibition of muscarinic M2 receptor
T5 sequence (P08172 whole entry): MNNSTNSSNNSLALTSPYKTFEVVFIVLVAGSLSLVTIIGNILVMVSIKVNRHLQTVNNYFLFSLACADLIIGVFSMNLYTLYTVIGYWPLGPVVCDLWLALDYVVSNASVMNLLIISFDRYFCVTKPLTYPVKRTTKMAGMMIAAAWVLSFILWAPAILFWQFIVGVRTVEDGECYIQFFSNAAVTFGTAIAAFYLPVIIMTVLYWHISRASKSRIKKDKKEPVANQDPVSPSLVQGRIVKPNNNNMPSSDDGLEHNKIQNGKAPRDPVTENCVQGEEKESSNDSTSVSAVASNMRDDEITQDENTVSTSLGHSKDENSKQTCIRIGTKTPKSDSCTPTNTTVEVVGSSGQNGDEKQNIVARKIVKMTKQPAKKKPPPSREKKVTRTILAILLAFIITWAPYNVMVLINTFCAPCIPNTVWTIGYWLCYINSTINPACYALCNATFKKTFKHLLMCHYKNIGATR

Row | pKi [1] | logD [2] | pKi [3] | microsomal CLint at 0.5 µM [4] | solubility [6] | SMILES | further results
1 | 8.05 | 3.4 | 7.42 | 9 µL/min/mg | – | CC(=O)N1C2C=C(CN3CCC(NC(=O)Nc4cc(F)cc(C(F)(F)F)c4)CC3)CC1CCC2 (stereo not given) | Activity (Mus musculus [8]): Active; Kb (Mus musculus [9]): 0.186 µM
2 | 7.74 | 4.2 | 7.00 | 60 µL/min/mg | – | CC(C)(C)C(=O)N1C2C=C(CN3CCC(NC(=O)Nc4cc(F)cc(C(F)(F)F)c4)CC3)CC1CC2 (stereo not given) | –
3 | 7.57 | 3 | 6.92 | 11 µL/min/mg | – | CC(=O)N1C2C=C(CN3CCC(NC(=O)Nc4cc(F)cc(C(F)(F)F)c4)CC3)CC1CC2 (stereo not given) | –
4 | 6.72 | 4.6 | 6.02 | 48 µL/min/mg | – | CCOC(=O)N1C2C=C(CN3CCC(NC(=O)Nc4cc(F)cc(C(F)(F)F)c4)CC3)CC1CC2 (stereo not given) | –
5 | 7.70 | 3.4 | 7.10 | 9 µL/min/mg | – | O=C(Nc1cc(F)cc(C(F)(F)F)c1)NC1CCN(CC2=CC3CCC(C2)N3C(=O)C2CC2)CC1 (stereo not given) | –
6 | 7.55 | 3.9 | 6.74 | 58 µL/min/mg | – | CC(C)C(=O)N1C2C=C(CN3CCC(NC(=O)Nc4cc(F)cc(C(F)(F)F)c4)CC3)CC1CC2 (stereo not given) | –

More lines, now with the values behind:

Row | SMILES | pKi [1] | logD [2] | pKi [3] | microsomal CLint at 0.5 µM [4] | solubility [6] | further results
7 | CC(=O)N1C2CCC1CC(CN1CCC(NC(=O)Nc3cc(F)cc(C(F)(F)F)c3)CC1)C2 (mixture of isomers) | 6.92 | 2.8 | 6.19 | – | – | –
8 | CC(=O)c1cccc(NC(=O)NC2CCN(CC3=CC4CCCC(C3)N4C(C)=O)CC2)c1 (stereo not given) | 6.55 | 2.8 | – | 10 µL/min/mg | – | –
9 | O=C(Nc1cc(C(F)(F)F)cc(C(F)(F)F)c1)NC1CCN(CCC2CCS(=O)(=O)C2)CC1 (stereo not given) | 5.96 | 2.8 | – | 3.5 µL/min/mg | 1.36 mg/mL (≈ 2710 µM) | bioavailability [5]: 52%; half-life [7]: 5.5 h
10 | CC1(C)[C@H]2CC=C(CN3CCC(NC(=O)Nc4cc(C(F)(F)F)cc(C(F)(F)F)c4)CC3)[C@@H]1C2 | 7.59 | 5.1 | 6.40 | 82 µL/min/mg | < 0.001 mg/mL | pKi (Cytochrome P450 2D6): 5.30; fraction unbound (Homo sapiens): 0.001
11 | CC(=O)N1C2C=C(CN3CCC(NC(=O)Nc4cccc(OC(C)C)c4)CC3)CC1CCC2 (stereo not given) | 7.96 | 2.5 | 7.48 | 22 µL/min/mg | – | –
12 | CC(C)(C)C(=O)N1CCC(CN2CCC(NC(=O)Nc3cc(C(F)(F)F)cc(C(F)(F)F)c3)CC2)CC1 | 7.22 | 4.2 | – | 80 µL/min/mg | 0.045 mg/mL (≈ 83.9 µM) | fraction unbound (Homo sapiens): 0.01
13 | O=C(Nc1ccc2ccccc2c1)NC1CCN(C/C2=C/CCCCCC2)CC1 | – | – | – | 72 µL/min/mg | 0.0001 mg/mL (≈ 0.255 µM) | bioavailability [5]: 1%; fraction unbound (Homo sapiens): < 0.001
14 | CC(C)(C)C(=O)N1C2C=C(CN3CCC(NC(=O)Nc4cc(F)cc(C(F)(F)F)c4)CC3)CC1CCC2 (stereo not given) | 8.00 | 4.5 | 7.24 | 74 µL/min/mg | – | –
15 | CC(=O)N1CCC(CN2CCC(NC(=O)Nc3cc(C(F)(F)F)cc(C(F)(F)F)c3)CC2)CC1 | 6.74 | 3.1 | – | 4.5 µL/min/mg | 0.85 mg/mL (≈ 1720 µM) | –
16 | CC(=O)N1C2C=C(CN3C4CCC3CC(NC(=O)Nc3cc(F)cc(C(F)(F)F)c3)C4)CC1CCC2 (stereo not given) | 8.15 | 3.1 | 8.22 | 7 µL/min/mg | 0.04 mg/mL (≈ 78.7 µM) | bioavailability [5]: 70%; pKi [10]: 5.92; pKi (Cytochrome P450 2D6): 4.82; pKi [11]: 6.24; pKi [12]: 6.64; Activity (Mus musculus [13]): Active; Kb (Mus musculus [9]): 0.0955 µM; pKi [14]: 6.55; pKi [15]: 5.52; pKi [16]: 6.55
17 | CC(=O)N1C2C=C(CN3CCC(NC(=O)Nc4cc(F)cc(OC(C)C)c4)CC3)CC1CCC2 (stereo not given) | 8.52 | 2.7 | 8.22 | 50 µL/min/mg | – | –
